Key:
Cannabinoid receptor 1 [1] = target: T1, Cannabinoid receptor 1 (Homo sapiens, UniProt P21554); experiment: Allosteric antagonist activity at human CB1 receptor expressed in CHO-RD-HGA16 cells overexpressing Galpha16 assessed as inhibition of CP55940-stimulated calcium mobilization incubated for 15 mins FLIPR assay; assay type: functional, cell-based
Cannabinoid receptor 1 [2] = target: T1, Cannabinoid receptor 1; experiment: Agonist activity at human CB1 receptor CP55940-stimulated calcium mobilization at 10 uM incubated for 15 mins FLIPR assay relative to control; assay type: functional
[3] = target: Cannabinoid receptor 2 (Homo sapiens) (UniProt P34972); experiment: Agonist activity at human CB2 receptor CP55940-stimulated calcium mobilization at 10 uM incubated for 15 mins FLIPR assay relative to control; assay type: functional
How it was run: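 CB2 agonist screen in CHO-RD-HGA16 cells stably expressing human CB2, loaded with Calcium 5 dye for 45 min at 37 °C. Cells were pretreated 15 min with vehicle, then the test compound was added at a single concentration. Fluorescence was read on FLIPR every 1 s for 90 s (485/525 nm). Response is expressed as % of CP55,940 Emax.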

[4] = target: Cannabinoid receptor 2 (Homo sapiens) (UniProt P34972); experiment: Antagonist activity at human CB2 receptor CP55940-stimulated calcium mobilization incubated for 15 mins FLIPR assay; assay type: functional; design: concentration or dose not given beside the values
How it was run: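 CB2 antagonist screen in human CB2 CHO-RD-HGA16 cells loaded with Calcium 5 dye. Cells were pretreated 15 min at 37 °C with the test compound at a single concentration (10 μM), then challenged with CP55,940 at its EC80 during the FLIPR read (90 s, 485/525 nm). Response is expressed as % inhibition of the CP55,940 EC80 signal.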

Cannabinoid receptor 1 [5] = target: T1, Cannabinoid receptor 1; experiment: Allosteric antagonist activity against human CB1 receptor expressed in HEK293 cells membrane measured after 60 mins by [35S]GTPgammaS binding assay; assay type: functional, cell membranes
How it was run: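 Membranes from HEK293 cells expressing hCB1 are used in assay buffer (50 mM Tris, 3 mM MgCl2, 0.2 mM EGTA, 100 mM NaCl, 1 mg/ml BSA, pH 7.4). They are preincubated 10 min, then incubated 60 min at 30 °C with 30 μM GDP, 0.1 nM [35S]GTPγS, 100 nM CP55,940 and serially diluted compound (0.1% DMSO final). Nonspecific binding is set with 30 μM unlabeled GTPγS. Reactions are filtered. Data are normalized to CP55,940 alone and fitted by 3-parameter regression; mean of ≥3 experiments in duplicate.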

Cannabinoid receptor 1 [6] = target: T1, Cannabinoid receptor 1; experiment: Antagonist activity at N-terminal tagged human CB1 receptor transfected with HEK293 cells assessed as forskolin-stimulated cAMP level in presence of CP55940 by BRET assay; assay type: functional, cell-based
How it was run: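 HEK293 cells stably expressing hCB1 (3HA-tagged at Otago, untagged at RTI) are transiently transfected with the CAMYEL BRET cAMP sensor. Cells are serum-starved 30 min and given 5 μM coelenterazine H final. Compound dilutions are added together with 5 μM forskolin and 1 μM CP55,940. BRET (460/535) is read for about 20 min at 37 °C.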

Cannabinoid receptor 1 [7] = target: Cannabinoid receptor 1 (Mus musculus, UniProt P47746); experiment: Allosteric antagonist activity against mouse CB1 receptor in cerebellar membranes measured after 60 mins by [35S]GTPgammaS binding assay
[8] = Metabolic stability in rat liver microsomes assessed as half life in presence of NADPH measured upto 45 mins by LC-MS/MS analysis; assay type: ADME, Microsome; conditions: 0.75 h
How it was run: (§1)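 Rat liver microsomes (0.5 mg/mL protein) in 100 mM potassium phosphate, pH 7.4, at 37 °C with 1 mM NADPH. Samples were taken at 0, 5, 15, 30 and 45 min, quenched with acetonitrile and analysed by LC/MS/MS. Half-life and clearance were derived from two independent experiments in duplicate.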

[9] = Metabolic stability in rat liver microsomes assessed as clearance in presence of NADPH measured upto 45 mins by LC-MS/MS analysis; assay type: ADME, Microsome; conditions: 0.75 h; how it was run: as §1

Chain of Cannabinoid receptor 1 (Mus musculus, UniProt P47746) (P47746 whole entry): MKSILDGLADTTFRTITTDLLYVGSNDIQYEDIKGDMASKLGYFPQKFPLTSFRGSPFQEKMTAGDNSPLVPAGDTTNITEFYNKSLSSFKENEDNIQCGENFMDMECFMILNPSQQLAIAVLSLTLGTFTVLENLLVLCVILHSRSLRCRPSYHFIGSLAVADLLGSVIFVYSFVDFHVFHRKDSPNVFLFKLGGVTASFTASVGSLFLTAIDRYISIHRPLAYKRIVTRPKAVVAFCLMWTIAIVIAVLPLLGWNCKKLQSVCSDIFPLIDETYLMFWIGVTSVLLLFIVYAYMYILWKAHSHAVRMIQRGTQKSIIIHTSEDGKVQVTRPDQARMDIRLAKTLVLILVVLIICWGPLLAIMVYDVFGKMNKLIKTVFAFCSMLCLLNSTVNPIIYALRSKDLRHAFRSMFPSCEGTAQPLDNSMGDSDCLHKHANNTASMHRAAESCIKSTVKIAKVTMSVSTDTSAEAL
Chain of Cannabinoid receptor 2 (Homo sapiens) (P34972 whole entry): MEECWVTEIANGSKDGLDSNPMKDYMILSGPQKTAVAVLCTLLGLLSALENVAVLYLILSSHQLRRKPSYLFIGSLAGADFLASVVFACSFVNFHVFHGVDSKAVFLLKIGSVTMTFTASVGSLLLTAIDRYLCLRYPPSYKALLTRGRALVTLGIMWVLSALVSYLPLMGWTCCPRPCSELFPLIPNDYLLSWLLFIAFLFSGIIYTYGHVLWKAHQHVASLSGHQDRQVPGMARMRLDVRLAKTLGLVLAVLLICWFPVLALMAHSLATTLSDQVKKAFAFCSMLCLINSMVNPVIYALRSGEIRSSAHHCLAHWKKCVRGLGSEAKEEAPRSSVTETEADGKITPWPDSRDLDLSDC
T1 sequence (P21554 whole entry): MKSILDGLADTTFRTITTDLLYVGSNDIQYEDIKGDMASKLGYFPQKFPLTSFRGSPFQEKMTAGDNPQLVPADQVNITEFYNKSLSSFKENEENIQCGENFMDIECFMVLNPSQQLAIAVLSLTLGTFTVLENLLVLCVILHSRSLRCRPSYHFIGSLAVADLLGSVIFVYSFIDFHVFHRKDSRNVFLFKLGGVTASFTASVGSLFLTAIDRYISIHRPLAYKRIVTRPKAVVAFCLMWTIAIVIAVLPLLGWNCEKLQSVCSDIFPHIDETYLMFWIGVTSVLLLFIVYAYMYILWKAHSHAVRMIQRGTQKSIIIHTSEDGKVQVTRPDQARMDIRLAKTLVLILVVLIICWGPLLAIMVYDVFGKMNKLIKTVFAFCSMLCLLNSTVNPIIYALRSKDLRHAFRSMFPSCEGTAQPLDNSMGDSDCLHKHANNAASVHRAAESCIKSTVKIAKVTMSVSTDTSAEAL

SMILES	IC50 (Cannabinoid receptor 1 [1]) [µM]	Emax (Cannabinoid receptor 1 [2]) [%]	Emax [3] [%]	Activity [4] [%]	IC50 (Cannabinoid receptor 1 [5]) [µM]	IC50 (Cannabinoid receptor 1 [6]) [µM]	IC50 (Cannabinoid receptor 1 [7]) [µM]	t1/2 [8] [min]	CLH [9] [µL/min/mg]
O=C(NCCc1ccc(C(F)(F)F)cc1)Nc1ccc(Cl)cc1	0.178	< 30	< 20	< 35					
O=C(NCCc1ccc(-c2ccccc2)cc1)Nc1ccc(Cl)cc1	0.871	< 30	< 20	< 35					
CN(C)c1ccc(CCNC(=O)Nc2ccc(Cl)cc2)cc1	0.257	< 30	< 20	< 35					
O=C(NCCc1cccc(F)c1)Nc1ccc(Cl)cc1	0.0513	< 30	< 20	< 35	6.76	1.35			
COc1cc(CCNC(=O)Nc2ccc(Cl)cc2)ccc1O	> 10	< 30	< 20	< 35					
O=C(NCCc1ccccc1Cl)Nc1ccc(Cl)cc1	0.229	< 30	< 20	< 35					
O=C(NCCc1cccc(Br)c1)Nc1ccc(Cl)cc1	0.0324		< 20	< 35	3.47	0.724			
O=C(NCCc1ccccc1F)Nc1ccc(Cl)cc1	0.17	< 30	< 20	< 35					
O=C(NCCc1ccc(Br)cc1)Nc1ccc(Cl)cc1	0.148	< 30	< 20	< 35					
O=C(NCCc1cc(Cl)cc(Cl)c1)Nc1ccc(Cl)cc1	0.024		< 20	< 35	1.74	4.37			
COc1ccc(CCNC(=O)Nc2ccc(Cl)cc2)cc1OC	1.78	< 30	< 20	< 35	> 10	> 10			
O=C(NCCc1cccc(OC(F)(F)F)c1)Nc1ccc(Cl)cc1	0.0933		< 20	< 35	7.94	10.7			
N#Cc1cccc(CCNC(=O)Nc2ccc(Cl)cc2)c1	0.145		< 20	< 35	0.832	0.871			
O=C(NCCc1ccc(Cl)cc1Cl)Nc1ccc(Cl)cc1	0.166	< 30	< 20	< 35					
O=C(NCCc1ccc([N+](=O)[O-])cc1)Nc1ccc(Cl)cc1	0.0851	< 30	< 20	< 35	2.95	1.78			
O=C(NCCc1ccccc1C(F)(F)F)Nc1ccc(Cl)cc1	0.126	< 30	< 20	< 35	4.27	3.24			
COc1cccc(CCNC(=O)Nc2ccc(Cl)cc2)c1	0.447	< 30	< 20	< 35	12.3	7.76			
O=C(NCCc1c(F)cc(F)cc1F)Nc1ccc(Cl)cc1	0.0794	< 30	< 20	< 35					
COc1cc(CCNC(=O)Nc2ccc(Cl)cc2)cc(OC)c1	1.07	< 30	< 20	< 35					

SMILES	IC50 (Cannabinoid receptor 1 [1]) [µM]	Emax (Cannabinoid receptor 1 [2]) [%]	Emax [3] [%]	Activity [4] [%]	IC50 (Cannabinoid receptor 1 [5]) [µM]	IC50 (Cannabinoid receptor 1 [6]) [µM]	IC50 (Cannabinoid receptor 1 [7]) [µM]	t1/2 [8] [min]	CLH [9] [µL/min/mg]
CC(C)(C)c1ccc(CCNC(=O)Nc2ccc(Cl)cc2)cc1	0.537	< 30	< 20	< 35	> 10	> 10	> 10		
O=C(NCCc1c(F)cccc1Cl)Nc1ccc(Cl)cc1	0.398	< 30	< 20	< 35					
Cc1ccc(CCNC(=O)Nc2ccc(Cl)cc2)cc1C	0.0479		< 20	< 35	2.57	1.15			
O=C(NCCc1ccc(F)cc1)Nc1ccc(Cl)cc1	0.105	< 30	< 20	< 35	4.37	1.7	0.891		
O=C(NCCc1c(F)c(F)c(F)c(F)c1F)Nc1ccc(Cl)cc1	0.0324	< 30	< 20	< 35					
O=C(NCCc1cccc(C(F)(F)F)c1)Nc1ccc(Cl)cc1	0.0288	< 30	< 20	< 35	1.29	0.676		15.5	90
O=C(NCCc1ccc(N2CCCCC2)cc1)Nc1ccc(Cl)cc1	0.912		< 20	< 35					
Cc1cccc(CCNC(=O)Nc2ccc(Cl)cc2)c1	0.0417	< 30	< 20	< 35	3.02	0.912		13.7	102
Cc1ccc(CCNC(=O)Nc2ccc(Cl)cc2)cc1	0.135	< 30	< 20	< 35	13.8	2.04			
Cc1cc(C)cc(CCNC(=O)Nc2ccc(Cl)cc2)c1	0.0288		< 20	< 35	6.61	6.61			
O=C(NCCc1ccc(O)cc1)Nc1ccc(Cl)cc1	> 10	< 30	< 20	< 35					
N#Cc1ccc(CCNC(=O)Nc2ccc(Cl)cc2)cc1	0.437	< 30	< 20	< 35					
CS(=O)(=O)c1ccc(CCNC(=O)Nc2ccc(Cl)cc2)cc1	> 10	< 30	< 20	< 35					
CN(C)c1cccc(CCNC(=O)Nc2ccc(Cl)cc2)c1	1.62	< 30	< 20	< 35					
O=C(NCCc1ccccc1)Nc1ccc(Cl)cc1	0.186		< 20	< 35	6.76	3.47			
COc1ccccc1CCNC(=O)Nc1ccc(Cl)cc1	1.58	< 30	< 20	< 35					
O=C(NCCc1ccc(Cl)cc1)Nc1ccc(Cl)cc1	0.162	< 30	< 20	< 35					
COc1ccc(CCNC(=O)Nc2ccc(Cl)cc2)cc1	0.214	< 30	< 20	< 35	5.62	4.17	3.72		

Reference: ChEMBL document CHEMBL5042498, “Development of 3-(4-Chlorophenyl)-1-(phenethyl)urea Analogues as Allosteric Modulators of the Cannabinoid Type-1 Receptor: RTICBM-189 is Brain Penetrant and Attenuates Reinstatement of Cocaine-Seeking Behavior” (J Med Chem, 2022)
